Source: PubChem BioAssay (Broad Institute)
Compounds with a hit are over-represented: about 1.4% of the library has one in this group of screens.
N-glyco inh – N-linked glycosylation inhibition; D54 ERlucT glycosylation luciferase reporter, 24 h; percent of 100 nM tunicamycin response; reporter increase, % at 12.5 µM; 360,000 compounds, 0.23% hits;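 active means mean luciferase reporter signal, scaled so untreated is 0 and the glycosylation-blocking control 100, at or above a set limit in every replicate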;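 further: luciferase carries N-glycosylation sites so blocking glycosylation raises the light; 0% = median of neutral control wells and 100% = median of 100 nM tunicamycin wells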
CDK5 p35 inh – blocks human CDK5/p35 kinase activity. Q00535+Q15078. Recombinant CDK5/p35, ADP-Glo luminescence, 60 min. 330,000 compounds, 0.01% hits. inhibition, % at 10 µM. AID 488839;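 active means highest replicate inhibition of at least 50% and at least 75% of replicates reaching 50%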;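 further: plate controls were DMSO neutral control for no effect and GW8510 at 10 µM for full effect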
Target sequence (Q00535 whole entry, looked up): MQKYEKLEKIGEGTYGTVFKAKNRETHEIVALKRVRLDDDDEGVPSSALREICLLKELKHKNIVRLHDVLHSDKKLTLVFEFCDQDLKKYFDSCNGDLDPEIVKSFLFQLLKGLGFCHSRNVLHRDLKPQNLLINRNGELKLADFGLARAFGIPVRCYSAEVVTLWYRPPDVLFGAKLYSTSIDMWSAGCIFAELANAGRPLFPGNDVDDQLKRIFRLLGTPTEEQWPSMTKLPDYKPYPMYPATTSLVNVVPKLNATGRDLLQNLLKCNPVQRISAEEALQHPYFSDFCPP
Target sequence (Q15078 whole entry, looked up): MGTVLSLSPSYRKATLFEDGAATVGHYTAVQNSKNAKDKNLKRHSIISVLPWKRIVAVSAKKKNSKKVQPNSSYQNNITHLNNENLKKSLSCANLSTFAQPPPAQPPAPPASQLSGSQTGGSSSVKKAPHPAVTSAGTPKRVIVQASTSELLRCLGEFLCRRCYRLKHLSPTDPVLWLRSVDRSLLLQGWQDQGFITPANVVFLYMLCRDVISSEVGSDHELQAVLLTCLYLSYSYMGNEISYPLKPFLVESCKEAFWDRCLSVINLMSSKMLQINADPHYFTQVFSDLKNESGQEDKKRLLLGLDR
Vif imaging – inhibitors of HIV Vif; inhibition, % at 7.49 µM; HEK293T cells, Vif self-association by quenched fluorescence, imaging, 24 h; 340,000 compounds, 0.35% hits; in the data active means inhibition above about 50%, passing the limit was not always enough
CAL PDZ FP-1 – blocks peptide binding to human CAL PDZ domain. Q9HD26. purified CAL PDZ, TMR-peptide fluorescence polarization, 1 h. 330,000 compounds, 0.02% hits. inhibition, % at 20 µM;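 active means highest replicate inhibition of at least 40%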;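 further: plate controls were DMSO neutral control wells for no effect and unlabeled competitor peptide control wells for full effect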
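Read-out basis: mP drop reported as inhibition | Assay system: Tagged CAL PDZ protein CerCALP, purified | Benchmarks: Unlabelled peptide for full inhibition, DMSO wells as neutral | Schedule: 1 h incubation at room temperature before polarization reading | Buffer or medium: Sodium phosphate/NaCl buffer pH 7.4 with TCEP, IgG, Thesit | Doses: Single point, 20 µM | Measured by: Fluorescence polarization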
CAL PDZ FP-2 – inhibitors of human CAL PDZ peptide binding; purified CAL PDZ, TMR-peptide fluorescence polarization, 1 h; inhibition, % at 24.9 µM; 300,000 compounds, 0.92% hits;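 active means mean inhibition of at least 30% with at least half of replicates also reaching 30%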;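 further: 0% = DMSO neutral control and 100% = excess unlabeled competitor peptide PRC23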
PvdQ inh – P. aeruginosa PvdQ acylase inhibition; purified PvdQ acylase, fluorescence plate reader; inhibition, % at 10 µM; 340,000 compounds, 0.063% hits; AID 488965; in the data active means inhibition above about 30%, passing the limit was not always enough;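 further: 0% = vehicle neutral wells and 100% = reference inhibitor wells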
Active calls of the source: *; · = no result shown; + = active, no number.

SMILES	N-glyco inh	CDK5 p35 inh	Vif imaging	CAL PDZ FP-1	CAL PDZ FP-2	PvdQ inh
O=C(c1cnn(C(=O)CN2CCCC2=O)c1)c1ccccc1O	4	-1	-4	13	93*	-11
COc1cccc(-n2c(SCC(=O)Nc3cc(C)on3)nc3c([nH]c4ccccc43)c2=O)c1	-1	-2	-2	-1	·	-11
CCCS(=O)(=O)c1nc(S(=O)(=O)c2ccc(C)cc2)c(N2CCC3(CC2)OCCO3)s1	-1	0	-1	-1	57*	-2
Cc1ccccc1-c1cc2nc(Oc3ccc4c(c3)OCO4)n(C)c(=O)c2s1	1	·	-5	·	·	·
CCOc1ncccc1C(=O)OCc1ccccc1	-3	0	51*	0	2	8
COC(=O)c1ccc(NC(=O)c2cc(-c3ccccn3)nc3ccccc23)cc1	3	-3	62*	0	-5	-18
Cc1nn(CC(=O)NCc2ccccc2)c(C)c1[N+](=O)[O-]	0	1	5	0	-4	-9
O=C(O)c1cccc(S(=O)(=O)Nc2ccc(N3CCCCC3)cc2)c1	2	0	11	-2	·	-9
CCN(CC)C(=O)[C@H]1C[C@H](CC(=O)NCCCOC)C(=O)N2CCc3c([nH]c4cc(CCC(=O)N(C)C)ccc34)[C@]12C	0	-4	26	0	-4	-4
CC(O)CN=c1cc(-c2ccccc2)oc2ccc(Cl)cc12 (stereo unspecified)	29*	1	-9	-2	-1	1
COC(=O)c1csc(C2OC(CO)C(O)C2O)n1 (stereo unspecified)	2	·	-2	·	·	·
CC(=O)Nc1ccc(C(=O)CN2C(=O)NC3(CCOc4ccccc43)C2=O)c(F)c1 (stereo unspecified)	-1	1	-1	-1	40*	-2
COc1ccc(OC)c(-c2cc(C(=O)NCCCn3ccnc3)no2)c1	2	-2	16	-4	-6	-7
O=C(Nc1cc(Cl)ccc1N1CCCC1)C1=COCCO1	1	0	-3	0	·	-4
Cc1cccnc1NC(=O)CNC(=O)C1CCCCC1	3	-1	·	-1	36*	-10
CCN(CC(=O)Nc1ccccc1C(F)(F)F)C(=O)c1ccc(NC(=O)c2cccs2)cc1	-4	·	10	·	·	·
COc1ccc(S(=O)(=O)NNC(=O)C23CC4CC(CC(C4)C2)C3)cc1[N+](=O)[O-]	0	1	-4	-2	-1	16
CCN1C/C(=C\c2cccc([N+](=O)[O-])c2)C(=O)/C(=C/c2cccc([N+](=O)[O-])c2)C1	-23	1	70*	0	-5	-5
CCC(CC)NC(=O)c1n[nH]c(=O)c2ccccc12	0	-1	2	-1	-4	-17
CCOC(=O)c1cnc2ccccc2c1NCCO	3	0	1	-1	-2	3
O=C(NC(Cc1ccccc1)C(=O)NC(Cc1ccccc1)C(=O)O)c1ccccc1 (stereo unspecified)	1	-1	27	0	1	2
Cc1ccc2nc(SC(C)C(=O)NC3CCCC3)[nH]c2c1 (stereo unspecified)	-2	0	-11	-1	-5	-13
COC(=O)C(CC(=O)c1ccc(C)cc1)n1nc(C)cc1C (stereo unspecified)	0	1	-2	0	129*	-15
COc1n[nH]c(C(=O)NCc2ccccc2)c1[N+](=O)[O-]	1	1	-6	-1	0	-10
O=C(COC(=O)Cc1c(F)cccc1Cl)NC(=O)c1ccccc1	2	1	6	-2	50*	0
COc1ccc(NC(C)=O)cc1NC(=O)c1ccc(C#N)cc1	2	2	-1	-2	31*	-3
COc1ccc(S(=O)(=O)N2CCCCCC2)cc1C(=O)OC(C)C(N)=O (stereo unspecified)	0	-1	4	0	+	-12
COc1ccc(CNC(=O)O[C@H]2C[C@@H]3C(=O)N(c4ccccc4)C(=O)[C@@H]3[C@@H]3CN(S(=O)(=O)c4ccc(C)cc4)C[C@]23O)cc1OC	2	·	3	·	·	·
Cc1ccc(-c2cc(C(=O)NCCCN3CCOCC3)no2)cc1	-4	0	-5	-3	-3	-16
